From PubChem
Most compounds without a hit are left out; they make up all but 1.6% or so of the library.
VLA-4 inh: inhibition in human VLA-4 binding assay, primary screen, VLA-4 allosteric modulator project, MLPCN library, flow cytometry, VLA-4 expressing cells | AID 2557, 2010 | ligand binding flow cytometry | actives 0.2% (n = 330,000) | inhibition, % (about 7 µM as worked out from the volumes in the protocol) | Integrin alpha-4 (Homo sapiens), P13612; in the data active = inhibition above about 50%
PG9 Ab binder: binders of HIV-1 gp120 antibody PG9, primary screen, biochemical, TR-FRET; TR-FRET gp120-PG9 antibody binding; inhibition, % at 6.7 µM; actives 0.43% (n = 360,000); AID 624416, 2012; in the data active = inhibition above about 8.5%
NR2E3 ag-1: inhibitors of NR2E3-RetCOR corepressor binding, primary screen, NR2E3 agonist project, biochemical, TR-FRET, GST-NR2E3, biotin-RetCOR | Photoreceptor-specific nuclear receptor (Homo sapiens), Q9Y5X4 | 1536-well | inhibition of corepressor binding, % at 4.78 µM | actives 0.12% (n = 320,000) | AID 2300, 2010;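 active = percent inhibition above the cutoff of mean plus 3 SD of all tested compounds, set per screening campaign, cut at about 20% in these data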;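 also: 0% = DMSO wells and 100% = biotin wells as full block of FRET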
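Material – GST-tagged NR2E3 plus biotinylated RetCOR corepressor · Quantity – NR2E3 fusion 1.35 nM · Times – 5 h incubation at 4 °C · Medium – pH 7.5 Tris-based buffer · Technique – TR-FRET, Eu(K)-anti-GST donor, streptavidin-D2 acceptor, ex 340, em 617/671 nm · Benchmarks – high control biotin, low control 0.6% DMSO · Format – 1536-well plates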
Rev-erbA mod: modulators of Rev-erb alpha DNA binding, primary screen, biochemical, FITC-DNA, fluorescence polarization, uHTS; Nuclear receptor subfamily 1 group D member 1 (Homo sapiens), P20393; Rev-erbα–FITC-DNA binding, 90 min; activity, % at 10 µM; actives 0.79% (n = 370,000);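 active = activity above about 14%, limit read from the data; passing the limit was not always enough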;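 also: 0% = DMSO wells with 35 nM protein and 100% = DMSO wells with 750 nM protein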
Target sequence (P20393 whole entry, looked up): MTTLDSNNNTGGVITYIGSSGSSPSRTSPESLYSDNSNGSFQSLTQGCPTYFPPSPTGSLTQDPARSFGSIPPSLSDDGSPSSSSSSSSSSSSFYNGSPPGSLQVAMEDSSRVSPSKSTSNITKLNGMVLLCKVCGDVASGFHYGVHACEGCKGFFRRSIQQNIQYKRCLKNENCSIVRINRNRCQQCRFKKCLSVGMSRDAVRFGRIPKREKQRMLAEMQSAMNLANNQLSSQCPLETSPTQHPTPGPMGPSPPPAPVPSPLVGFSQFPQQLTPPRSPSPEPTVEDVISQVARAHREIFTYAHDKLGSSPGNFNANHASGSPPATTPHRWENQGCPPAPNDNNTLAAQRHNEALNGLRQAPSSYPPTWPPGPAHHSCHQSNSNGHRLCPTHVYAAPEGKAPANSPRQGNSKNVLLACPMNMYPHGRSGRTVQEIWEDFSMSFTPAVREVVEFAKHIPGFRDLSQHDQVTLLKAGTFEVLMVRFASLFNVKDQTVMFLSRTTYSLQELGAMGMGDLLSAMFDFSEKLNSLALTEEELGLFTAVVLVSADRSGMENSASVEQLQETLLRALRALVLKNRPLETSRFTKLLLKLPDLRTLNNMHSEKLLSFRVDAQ
NR2E3 ag-2: NR2E3 agonists in two-hybrid cells, primary screen, cell-based, luminescence, CHO-S, Gal4-NCOR/VP16-NR2E3; Photoreceptor-specific nuclear receptor (Homo sapiens), Q9Y5X4; luciferase; inhibition of corepressor binding, % at 3.98 µM; actives 0.35% (n = 360,000); AID 602229, 2012;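 active = inhibition above the mean of all tested compounds plus 3 SD, cut at about 70% in these data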;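 also: 0% = DMSO with NR2E3 transfected cells and 100% = cells lacking NR2E3 construct; higher means lower luciferase signal from less NR2E3 corepressor binding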
NR2E3 ag confirm: NR2E3 agonists, confirmation, biochemical, TR-FRET; shares compounds with NR2E3 ag-1; cell-free NR2E3 corepressor release, 5 h; activation (reported as inhibition), % at 3.98 µM; actives 39% (n = 360); AID 2379, 2010; in the data active = activation above about 20%
PPARg-NCOR2 ag: agonists of PPARg-NCOR2 corepressor interaction, counter-screen for NR2E3 agonist project, biochemical, TR-FRET. shares compounds with NR2E3 ag-1. TR-FRET PPARg-NCOR2 coregulator interaction. inhibition, % at 3.98 µM. actives 45% (n = 360); in the data active = inhibition above about 20%;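 also: 0% = DMSO vehicle and 100% = wells without protein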
PG9 binder conf: binders of anti-gp120 antibody PG9, confirmation, biochemical, TR-FRET; shares compounds with PG9 Ab binder; TR-FRET PG9 antibody binding; inhibition, % at 6.7 µM; actives 90% (n = 1,500); in the data active = inhibition above about 9%
PGV04 counter: binders of control antibody PGV04, counter-screen for PG9 antibody binder project, biochemical, TR-FRET, distinct HIV envelope site | AID 651604, 2012 | inhibition, % at 6.7 µM | shares compounds with PG9 Ab binder | actives 95% (n = 1,500) | TR-FRET PGV04 antibody-gp120 binding; in the data active = inhibition above about 9.5%
PG9 bind DR: small-molecule binders of antibody PG9, dose response, biochemical, TR-FRET, HIV-1 gp120 antibody. shares compounds with PG9 Ab binder. TR-FRET PG9 antibody-gp120 binding inhibition. IC50, µM. 95 tested, under 10 active; in the data active = IC50 below about 10 µM
PGV04 DR counter: binders of control antibody PGV04, dose response, counter-screen for PG9 antibody binder project, biochemical, TR-FRET, distinct HIV envelope site. IC50, µM. actives 20% (n = 95). TR-FRET binding to control antibody PGV04. shares compounds with PG9 Ab binder. AID 651937, 2012
PG126 DR counter: binders of control antibody PG126, dose response, counter-screen for PG9 antibody binder project, biochemical, TR-FRET, distinct HIV envelope site. IC50, µM. actives 20% (n = 95). TR-FRET binding to antibody PG126, counterscreen. shares compounds with PG9 Ab binder
NR1D1 mod conf: modulators of Rev-erb alpha DNA binding, confirmation, biochemical, FITC-DNA, fluorescence polarization, single point; 90 min; shares compounds with Rev-erbA mod; AID 1259319, 2017; actives 61% (n = 3,000); activation, % at 25 µM;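 active = activation at or above a set limit, or at least 3 SD above the negative control mean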;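 also: 0% = 35 nM protein with DMSO and 100% = 750 nM protein high control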
RORg counter: modulation of RORgamma DNA binding, dose response, counter-screen for Rev-erb alpha modulator project, biochemical, fluorescence polarization, FITC-DNA. shares compounds with Rev-erbA mod. AID 1259320, 2017. purified RORgamma protein-FITC-DNA binding. actives 8% (n = 910). IC50, µM;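 active = Compounds whose fitted half-maximal concentration for disrupting protein-DNA binding is below 10 micromolar; the record names Rev-erb in its text, so the target is in doubt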
Numbers without * were called inactive; i = inactive; . = not tested or not shown. Rule as the data show it, unless noted: active = IC50 below about 9 µM; inactive = the rest.

SMILES | VLA-4 inh | PG9 Ab binder | NR2E3 ag-1 | Rev-erbA mod | NR2E3 ag-2 | NR2E3 ag confirm | PPARg-NCOR2 ag | PG9 binder conf | PGV04 counter | NR1D1 mod conf | others
NC(=O)c1nn(-c2ccccc2)nc1NC(=O)CN1CCCC1 | 0.8 | -0.6 | 1.2 | -3.5 | 11.6 | . | . | . | . | .
O=C(Cn1nnc(N2CCOCC2)n1)NN=Cc1ccccc1Cl | . | -1.0 | . | -1.2 | . | . | . | . | . | .
CN(CC(=O)NC1CC(C)(C)NC(C)(C)C1)S(=O)(=O)c1ccc(Br)cc1 | 6.8 | -0.2 | 1.6 | -1.6 | -8.5 | . | . | . | . | .
CSc1ccc(CN2C(=O)C(C)Oc3c(C(C)=O)cccc32)cc1 (centres undefined) | . | -0.7 | . | 0.1 | 2.4 | . | . | . | . | .
COc1ccc(C(=O)Nc2nnc(Cc3ccccc3)s2)c(OC)c1 | -3.6 | 68.2* | 47.4* | 70.8* | -36.6 | -8.8 | 11.7 | 38.7* | 31.9* | 52.8* | PG9 bind DR=i;PGV04 DR counter=i;PG126 DR counter=i;RORg counter=>40
CCC(C)C(NC(=O)c1ccc(Cl)cc1Cl)C(=O)O (centres undefined) | 13.8 | -0.3 | 3.6 | -0.7 | -27.0 | . | . | . | . | .
Cc1ccccc1CNc1ncnc2cc(Cl)ccc12 | 4.5 | 90.1* | 78.9* | 238.9* | 6.1 | 82.1* | 82.2* | 90.5* | 95.8* | 189.5* | RORg counter=2.13*
O=C(Nc1ccc(Br)cc1)OC1CC2CC1[C@H]1CCCCN1[C@H]2Cc1ccccc1 (some centres undefined) | . | . | . | 7.3 | . | . | . | . | . | .
Cc1c(NC(=O)c2ncn[nH]2)cccc1-c1nc2ccccc2s1 | -239.0 | 27.2* | 19.8* | 10.4 | -12.5 | 5.4 | 18.4 | 33.2* | 50.7* | .
Cc1ccc(NC(=S)Nc2nc(CC(=O)Nc3ccccc3)cs2)cc1 | 6.5 | 15.9* | 20.4* | 100.9* | -12.7 | 13.4 | 13.3 | 10.9* | 9.7* | 90.8* | PG9 bind DR=>67;PGV04 DR counter=i;PG126 DR counter=i;RORg counter=>40
Cc1cc(C(=O)CSc2nc3ccc(Cl)cc3[nH]2)c(C)n1C | 1.5 | 1.5 | -0.2 | -2.5 | -11.9 | . | . | . | . | .
O=C1C=C(O)c2cccc3cccc1c23 | 0.9 | 48.7* | 23.2* | 1.1 | -26.4 | 10.6 | 19.0 | 39.1* | 58.1* | .
C=CCn1c(SCC(=O)NC(=O)NCc2ccco2)nc2sc(C)c(C)c2c1=O | 4.0 | 22.6* | 21.7* | 50.9* | -7.0 | -2.2 | 8.3 | 28.2* | 40.7* | 40.6*
CCc1cc2cc(C(=O)Nc3ccc(F)cc3)sc2s1 | -0.4 | 45.5* | 29.6* | 78.1* | -5.6 | 3.9 | -12.6 | 53.2* | 60.0* | 62.6* | RORg counter=>40
Cc1noc(C(=O)Nc2ccc3c(c2)OCO3)c1Cl | -3.1 | -0.4 | 3.8 | -5.2 | -74.0 | . | . | . | . | .
CSc1nc(N)nc(SCC(=O)c2ccc(C)cc2)c1C#N | -7.8 | 23.3* | 46.9* | 16.8 | -21.0 | 7.9 | 9.8 | 26.8* | 35.2* | .
Cc1ccc(-n2c(=S)[nH]c3c(oc4ccccc43)c2=O)cc1C | 7.6 | 19.9* | 42.7* | -7.1 | -26.2 | 35.2* | 32.7* | 11.1* | 17.4* | .
CCc1nc(OCc2ccccc2)c2sc3nc4c(cc3c2n1)COC(C)(C)C4 | 5.3 | -3.7 | -0.6 | 7.1 | -4.7 | . | . | . | . | .
CN(c1ccc(Cl)cc1)c1cc(=O)n(C)c2ccccc12 | 7.8 | 0.8 | 21.2* | 22.4* | -19.9 | 2.5 | 4.8 | . | . | 17.6*
COc1ccc(-c2cc(-c3ccccc3)c(C#N)c(S(C)=O)n2)cc1 (centres undefined) | 22.6 | 0.3 | 1.1 | 0.9 | 17.7 | . | . | . | . | .
O=C(O)c1cc(O)ccc1O | . | -2.0 | . | 2.3 | -34.1 | . | . | . | . | .
CCOc1ccccc1NC(=O)CCSc1nc2n[nH]c(C)c2c(=N)n1-c1ccccc1Cl | -13.6 | 41.1* | 25.5* | 34.7* | -30.4 | 31.8* | 33.7* | . | . | 15.6
O=C(O)CSc1nc2ccccc2nc1Cc1ccccc1F | 8.0 | 10.4* | 53.5* | 21.6* | -47.9 | 34.3* | 36.5* | 16.2* | 27.4* | 12.4
O=c1c2oc3ccccc3c2[nH]c(=S)n1-c1ccc(F)cc1 | -6.5 | 10.1* | 44.0* | -6.1 | 8.1 | 32.3* | 24.3* | 11.9* | 12.0* | .
CCCCCCOc1ccc(N2C(=O)CC(N3CCN(C(=O)c4ccco4)CC3)C2=O)cc1 (centres undefined) | 12.7 | 0.6 | -0.9 | -3.2 | -5.7 | . | . | . | . | .
O=S1(=O)c2c(cccc2N2CCC[C@H]2CO)O[C@@H]2CCN1C2 | . | . | . | -5.4 | . | . | . | . | . | .
